ChEMBL document CHEMBL5712901, “DOT1L inhibition blocks multiple myeloma cell proliferation by suppressing IRF4-MYC signaling” (2019)
Calls of active or inactive are those of the source. The calls are words filed in the database; no cut-off is given here.

Key:
RPMI-8226 [1] = assay: Induction of apoptosis in human RPMI-8226 cells assessed as early apoptotic cells at 1 uM for 6 days by annexin-V based propidium iodide staining based flow cytometric analysis (reference value: 6.19%); format: functional; settings: time 6 day
RPMI-8226 [2] = assay: Upregulation of IFN in human RPMI-8226 cells assessed as increase in IFIT1 gene at 1 uM for 6 days by qRT-PCR analysis; settings: time 6.0 day
MM1.S [3] = assay: Upregulation of IFN in human MM1.S cells assessed as increase in IFIT1 gene at 1 uM for 6 days by qRT-PCR analysis; settings: time 6.0 day
MM1.S [4] = assay: Induction of cell cycle arrest in human MM1.S cells assessed as increase in accumulation of cells at G1 phase at 1 uM for 6 days; format: functional, cell-based; settings: time 6.0 day
How it was run: (§1)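 Flow cytometric cell cycle analysis of RPMI-8226 and MM.1S cells treated with 1 μM DOT1L inhibitor or DMSO for 6 days. Sub-G1, G0-G1 and S phase populations scored. Summary is from 3 replications, mean ± SEM.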

MM1.S [5] = assay: Antiproliferative activity against human MM1.S cells treated 3 days at 1 uM; format: functional, cell-based; settings: time 3.0 day
How it was run: (§2)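 Cell lines in 6-well plates, 2 × 10^4 to 8 × 10^5 cells/well, exposed to DOT1L inhibitor at 0.25-1 μM or DMSO, with medium and drug refreshed every 3 days. Viability read with Cell Counting Kit-8 on a microplate reader. Values normalized to untreated cells; mean of 3 replications ± SEM.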

KMS-12-BM [6] = assay: Effect on human KMS-12-BM cells assessed as decrease in IRF4 mRNA level at 1 uM for 6 days by qRT-PCR analysis; format: functional, cell-based; settings: time 6.0 day
How it was run: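 qRT-PCR of MYC and IRF4 after 1 μM DOT1L inhibitor for 6 days. Normalized to ACTB; mean of 3 replications ± SEM.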

RPMI-8226 [7] = assay: Upregulation of IFN in human RPMI-8226 cells assessed as increase in IFITM1 gene at 1 uM for 6 days by qRT-PCR analysis; settings: time 6.0 day
RPMI-8226 [8] = assay: Induction of apoptosis in human RPMI-8226 cells assessed as necrotic cells at 1 uM for 6 days by annexin-V based propidium iodide staining based flow cytometric analysis (reference value: 3.92%); format: functional; settings: time 6 day
KMS-12-PE [9] = assay: Effect on human KMS-12-PE cells assessed as change in MYC mRNA level by qRT-PCR analysis; format: functional, cell-based
How it was run: (§3)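 Basal MYC and IRF4 mRNA in untreated cells measured by qRT-PCR. Normalized to ACTB; mean of 3 replications ± SEM.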

RPMI-8226 [10] = assay: Induction of cell cycle arrest in human RPMI-8226 cells assessed as increase in accumulation of cells at G0 phase at 1 uM for 6 days; format: functional, cell-based; settings: time 6.0 day; how it was run: as §1
KMS-12-PE [11] = assay: Antiproliferative activity against human KMS-12-PE cells assessed as reduction in cell viability measured at 1 uM for 18 days; format: functional, cell-based; settings: time 18.0 day
RPMI-8226 [12] = assay: Antitumor activity against compound pretreated cells human RPMI-8226 cells at 1 uM for 3 days xenografted in SCID mouse assessed as reduction of tumor volume measured upto 36 days; format: functional, cell-based; settings: time 39.0 day
How it was run: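 Ex vivo pretreatment: RPMI-8226 cells exposed to 1 μM DOT1L inhibitor or DMSO for 3 days. Then 1 × 10^7 cells in 200 μl RPMI-1640 injected subcutaneously into the thighs of 6-week-old C.B-17 SCID mice, with drug-treated cells in the left thigh and DMSO cells in the right. Tumor measured every 3 days by calipers; volume = length × width²/2; n = 5, mean ± SEM.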

RPMI-8226 [13] = assay: Upregulation of IFN in human RPMI-8226 cells assessed as increase in ISG15 gene at 1 uM for 6 days by qRT-PCR analysis; settings: time 6.0 day
MM1.S [14] = assay: Induction of apoptosis in human MM1.S cells assessed as necrotic cells at 1 uM for 3 days by annexin-V based propidium iodide staining based flow cytometric analysis (reference value: 0.064%); format: functional; settings: time 3 day
KMS-12-BM [15] = assay: Antiproliferative activity against human KMS-12-BM cells treated 3 days at 1 uM; format: functional, cell-based; settings: time 3.0 day; how it was run: as §2
RPMI-8226 [16] = assay: Induction of apoptosis in human RPMI-8226 cells assessed as necrotic cells at 1 uM for 6 days by annexin-V based propidium iodide staining based flow cytometric analysis (reference value: 3.61%); format: functional; settings: time 6 day
MM1.S [17] = assay: Induction of apoptosis in human MM1.S cells assessed as early apoptotic cells at 1 uM for 6 days by annexin-V based propidium iodide staining based flow cytometric analysis (reference value: 14.6%); format: functional; settings: time 6 day
U-266 = assay: Antiproliferative activity against human U-266 cells treated 3 days at 1 uM; format: functional, cell-based; settings: time 3.0 day; how it was run: as §2
MM1.S [18] = assay: Induction of apoptosis in human MM1.S cells assessed as late apoptotic cells at 1 uM for 6 days by annexin-V based propidium iodide staining based flow cytometric analysis (reference value: 4.85%); format: functional; settings: time 6 day
KMS-12-BM [19] = assay: Effect on human KMS-12-BM cells assessed as change in IRF4 mRNA level by qRT-PCR analysis; format: functional, cell-based; how it was run: as §3
MM1.S [20] = assay: Effect on human MM1.S cells assessed as change in IRF4 mRNA level at 1 uM for 6 days by qRT-PCR analysis; settings: time 6.0 day
MM1.S [21] = assay: Upregulation of ID1 gene in human MM1.S cells at 1 uM for 6 days by; format: functional, cell-based; settings: time 6.0 day
RPMI-8226 [22] = assay: Upregulation of ENC1 gene in human RPMI-8226 cells at 1 uM for 6 days by; format: functional, cell-based; settings: time 6.0 day
How it was run: (§4)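 Human myeloma lines RPMI-8226 and MM.1S exposed to 1 μM DOT1L inhibitor, or DMSO, for 6 days. Whole-genome expression profiled on gene expression microarray.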

RPMI-8226 [23] = assay: Upregulation of MYOF gene in human RPMI-8226 cells at 1 uM for 6 days by; format: functional, cell-based; settings: time 6.0 day
RPMI-8226 [24] = assay: Upregulation of MILR1 gene in human RPMI-8226 cells at 1 uM for 6 days by; format: functional, cell-based; settings: time 6.0 day
RPMI-8226 [25] = assay: Upregulation of FZD1 gene in human RPMI-8226 cells at 1 uM for 6 days by; format: functional, cell-based; settings: time 6.0 day; how it was run: as §4
MM1.S [26] = assay: Upregulation of ACOT11 gene in human MM1.S cells at 1 uM for 6 days by; format: functional, cell-based; settings: time 6.0 day
RPMI-8226 [27] = assay: Upregulation of CAPN2 gene in human RPMI-8226 cells at 1 uM for 6 days by; format: functional, cell-based; settings: time 6.0 day
MM1.S [28] = assay: Upregulation of PTGER4 gene in human MM1.S cells at 1 uM for 6 days by; format: functional, cell-based; settings: time 6.0 day
MM1.S [29] = assay: Upregulation of MYO1F gene in human MM1.S cells at 1 uM for 6 days by; format: functional, cell-based; settings: time 6.0 day
RPMI-8226 [30] = assay: Upregulation of IFIT1 gene in human RPMI-8226 cells at 1 uM for 6 days by; format: functional, cell-based; settings: time 6.0 day
MM1.S [31] = assay: Upregulation of POPDC2 gene in human MM1.S cells at 1 uM for 6 days by; format: functional, cell-based; settings: time 6.0 day
MM1.S [32] = assay: Upregulation of EMILIN2 gene in human MM1.S cells at 1 uM for 6 days by; format: functional, cell-based; settings: time 6.0 day; how it was run: as §4
RPMI-8226 [33] = assay: Upregulation of CTSH gene in human RPMI-8226 cells at 1 uM for 6 days by; format: functional, cell-based; settings: time 6.0 day; how it was run: as §4

Structure (SMILES)	Activity (RPMI-8226 [2])	Activity (MM1.S [3])	Activity (MM1.S [4])	Activity (MM1.S [5])	Activity (KMS-12-BM [6])	Activity (RPMI-8226 [8]) [%]	Activity (KMS-12-PE [9])	Activity (RPMI-8226 [10])	Activity (KMS-12-PE [11])	Activity (RPMI-8226 [13])	Activity (KMS-12-BM [15])	Activity (RPMI-8226 [16]) [%]	Activity (MM1.S [17]) [%]	Activity (U-266)	Activity (MM1.S [18]) [%]	Activity (KMS-12-BM [19])	further results
CC(C)N(C[C@H]1O[C@@H](n2cnc3c(N)ncnc32)[C@H](O)[C@@H]1O)[C@H]1C[C@@H](CCc2nc3cc(C(C)(C)C)ccc3[nH]2)C1 [PINOMETOSTAT]	Active	Active	Active	Active	Active	3.98	Active	Active	Active	Active	Active	9.09	21.1	inactive	11.4	Active	Activity (RPMI-8226 [1]): 22.4%; Activity (RPMI-8226 [7]): Active; Activity (RPMI-8226 [12]): Active; Activity (MM1.S [14]): 0.06%
CC(C)N(CCCNC(=O)Nc1ccc(C(C)(C)C)cc1)C[C@H]1O[C@@H](n2cc(Br)c3c(N)ncnc32)[C@H](O)[C@@H]1O	Active	Active	Active	Active	Active	4.83	Active	Active	Active	Active	Active	8.1	20.2	inactive	11.7	Active	Activity (MM1.S [20]): Active; Activity (MM1.S [21]): Active; Activity (RPMI-8226 [22]): Active; Activity (RPMI-8226 [23]): Active; Activity (RPMI-8226 [24]): Active; Activity (RPMI-8226 [25]): Active; Activity (MM1.S [26]): Active; Activity (RPMI-8226 [27]): Active; Activity (MM1.S [28]): Active; Activity (MM1.S [29]): Active; Activity (RPMI-8226 [30]): Active; Activity (MM1.S [31]): Active; Activity (MM1.S [32]): Active; Activity (RPMI-8226 [33]): Active
